Measurements published in ChEMBL document CHEMBL4689842, “EUbOPEN Chemogenomics Library wave 1” (2021).
Where “and” joins values, the source holds several entries; their conditions need not be identical. Equal values may be shown once.

Tested on: Fibroblast
Assay: Multiplex assay against human fibroblast
Format: toxicity, cell-based
Conditions: 10 µM, compound concentration 10 uM
Method in brief: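 Cells were classed with CellPathfinder machine-learning gating, first as Hoechst high-intensity objects or normal cells, then (normal cells) as healthy, pyknosed or fragmented nuclei, and finally (pyknosed cells) as mitotic or apoptotic. Staining of live cells at seeding used Hoechst33342, BioTracker Green Microtubule Cytoskeleton Dye, MitoTracker Red and Annexin V Alexa Fluor 680, with imaging on a CQ1 microscope at 37°C and 5% CO2 after compound addition. Tubulin, mitochondrial-mass and membrane-permeability phenotypes are per cents of healthy-nucleus cells.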

## Cn1nc(C(=O)NCc2ccc(C(=O)O)cc2)cc1-c1ccc2[nH]ccc2c1 [BI 4395]
12 h, replicate 1
  Population Apoptotic (%): 77% and 69%
  Population Fragmented Nuclei (%): 29% and 28%
  Population Healthy Nuclei (%): 57%
  Population Hoechst High Intensity Objects (%): 12% and 19%
  Population Mitochondria Different-Phenotype (%): 3% and 2%
  Population Mitotic Cells (%): 22% and 30%
  Population Normal (%): 87% and 80%
  Population Pyknosed Nuclei (%): 13% and 14%
  Population Tubulin-Different-Phenotype (%): 9% and 4%
  Total Cell Count: 190 and 199
12 h, replicate 2
  Population Apoptotic (%): 42% and 100%
  Population Fragmented Nuclei (%): 43% and 54%
  Population Healthy Nuclei (%): 38% and 39%
  Population Hoechst High Intensity Objects (%): 29% and 49%
  Population Membrane Permeable-Phenotype (%): 26% and 9%
  Population Mitochondria Different-Phenotype (%): 13% and 0%
  Population Normal (%): 70% and 50%
  Total Cell Count: 55 and 104
24 h, replicate 1
  Population Apoptotic (%): 71% and 69%
  Population Fragmented Nuclei (%): 29% and 27%
  Population Healthy Nuclei (%): 58% and 57%
  Population Hoechst High Intensity Objects (%): 12% and 17%
  Population Membrane Permeable-Phenotype (%): 9% and 5%
  Population Mitochondria Different-Phenotype (%): 2% and 0%
  Population Mitotic Cells (%): 28% and 30%
  Population Normal (%): 87% and 82%
  Population Pyknosed Nuclei (%): 14%
  Population Tubulin-Different-Phenotype (%): 7% and 4%
  Total Cell Count: 202 and 211
24 h, replicate 2
  Population Fragmented Nuclei (%): 75% and 51%
  Population Healthy Nuclei (%): 25% and 37%
  Population Hoechst High Intensity Objects (%): 44% and 38%
  Population Membrane Permeable-Phenotype (%): 15%
  Population Mitochondria Different-Phenotype (%): 15% and 7%
  Population Mitotic Cells (%): 0%
  Population Normal (%): 55% and 61%
  Population Pyknosed Nuclei (%): 0% and 11%
  Population Tubulin-Different-Phenotype (%): 15% and 38%
  Total Cell Count: 94 and 57
